In brackets after ≈: the same amount, converted by molar mass. Activity calls are given as the source filed them. No cut-off for these calls is given here.
Key:
Escherichia coli [1] = experiment: Antibacterial activity against Escherichia coli ATCC 25922 assessed as growth inhibition after 48 hrs by two-fold serial dilution assay; assay type: functional; conditions: ATCC 25922, 48 h
Outline: (§1)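 Twofold serial broth dilution run on compounds giving inhibition zones of 13 mm or more. Organisms pre-grown in suitable broth at 37 °C, 24 h for bacteria and 48 h for fungi. Dilution series 200, 100, 50, 25, 12.5, 6.25. Each 5 mL tube inoculated with 0.1 mL and incubated 37 °C for 48 h. Tubes scored for presence or absence of growth.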

Pseudomonas aeruginosa [2] = experiment: Bactericidal activity against Pseudomonas aeruginosa ATCC 27853 after 18 hrs; assay type: functional; conditions: ATCC 27853, 18 h
Outline: (§2)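 Continuation of the broth-dilution MIC test. A loopful from each tube without visible growth spread on a quarter of a Mueller-Hinton agar plate and incubated 18 h. Lowest concentration giving no growth on subculture taken as the MBC.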

NCI-H322M = experiment: Cytotoxicity against human NCI-H322M cells assessed as growth inhibition at 10 uM after 48 hrs by SRB assay; assay type: functional; conditions: read-out: GI
Outline: (§3)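 NCI-60 one-dose primary screen run by the NCI Drug Evaluation Branch across the full 60-line panel. Single high-dose treatment with 48 h continuous drug exposure. Cell growth estimated by sulforhodamine B protein staining. Results given as percent growth of treated cells and expressed as percentage growth inhibition.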

CCRF-CEM = experiment: Cytotoxicity against human CCRF-CEM cells assessed as growth inhibition at 10 uM after 48 hrs by SRB assay; assay type: functional; conditions: read-out: GI; outline: as §3
Candida albicans = experiment: Antifungal activity against Candida albicans ATCC 10231 assessed as growth inhibition at 1 mg/mL after 48 hrs by agar-cup diffusion method; assay type: functional; conditions: ATCC 10231, 48 h, read-out: DIZ
Outline: (§4)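 Agar-cup diffusion: 1 mL of 6 h broth culture seeded per 100 mL molten sterile agar at 45 °C and poured into plates. 8 mm cups cut, each filled with 0.1 mL of 1 mg/mL test solution. Incubated 37 °C for 24 h, 48 h for C. albicans. DMSO control per organism. Inhibition zone diameter in mm, mean of three measurements.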

Escherichia coli [3] = experiment: Bactericidal activity against Escherichia coli ATCC 25922 after 18 hrs; assay type: functional; conditions: ATCC 25922, 18 h; outline: as §2
Bacillus spizizenii [4] = experiment: Antibacterial activity against Bacillus subtilis ATCC 6633 assessed as growth inhibition after 48 hrs by two-fold serial dilution assay; assay type: functional; conditions: ATCC 6633, 48 h; outline: as §1
HOP-92 = experiment: Cytotoxicity against human HOP92 cells assessed as growth inhibition at 10 uM after 48 hrs by SRB assay; assay type: functional; conditions: HOP-92, 48 h, read-out: GI; outline: as §3
[5] = Cytotoxicity against human NCI-ADR-RES cells assessed as growth inhibition at 10 uM after 48 hrs by SRB assay; assay type: functional; conditions: read-out: GI; outline: as §3
PC-3 = experiment: Cytotoxicity against human PC3 cells assessed as growth inhibition at 10 uM after 48 hrs by SRB assay; assay type: functional; conditions: PC-3, 48 h, read-out: GI; outline: as §3
HCC 2998 = experiment: Cytotoxicity against human HCC2998 cells assessed as growth inhibition at 10 uM after 48 hrs by SRB assay; assay type: functional; conditions: HCC 2998, 48 h, read-out: GI; outline: as §3
HCT-15 = experiment: Cytotoxicity against human HCT15 cells assessed as growth inhibition at 10 uM after 48 hrs by SRB assay; assay type: functional; conditions: HCT-15, 48 h, read-out: GI; outline: as §3
Staphylococcus aureus [6] = experiment: Antibacterial activity against Staphylococcus aureus ATCC 6538 assessed as growth inhibition after 48 hrs by two-fold serial dilution assay; assay type: functional; conditions: ATCC 6538, 48 h; outline: as §1
[7] = Cytotoxicity against human UO31 cells assessed as growth inhibition at 10 uM after 48 hrs by SRB assay; assay type: functional; conditions: UO-31, 48 h, read-out: GI; outline: as §3
K562 = experiment: Cytotoxicity against human K562 cells assessed as growth inhibition at 10 uM after 48 hrs by SRB assay; assay type: functional; conditions: K562, 48 h, read-out: GI; outline: as §3
A498 = experiment: Cytotoxicity against human A498 cells assessed as growth inhibition at 10 uM after 48 hrs by SRB assay; assay type: functional; conditions: A498, 48 h, read-out: GI; outline: as §3
IGROV-1 = experiment: Cytotoxicity against human IGROV1 cells assessed as growth inhibition at 10 uM after 48 hrs by SRB assay; assay type: functional; conditions: IGROV-1, 48 h, read-out: GI; outline: as §3
Pseudomonas aeruginosa [8] = experiment: Antibacterial activity against Pseudomonas aeruginosa ATCC 27853 assessed as growth inhibition after 48 hrs by two-fold serial dilution assay; assay type: functional; conditions: ATCC 27853, 48 h; outline: as §1
Staphylococcus aureus [9] = experiment: Antibacterial activity against Staphylococcus aureus ATCC 6538 assessed as growth inhibition at 1 mg/mL after 24 hrs by agar-cup diffusion method; assay type: functional; conditions: ATCC 6538, 24 h, read-out: DIZ; outline: as §4
MCF7 = experiment: Cytotoxicity against human MCF7 cells assessed as growth inhibition at 10 uM after 48 hrs by SRB assay; assay type: functional; conditions: MCF7, 48 h, read-out: GI; outline: as §3
Aspergillus niger = experiment: Antifungal activity against Aspergillus niger assessed as growth inhibition at 1 mg/mL after 24 hrs by agar-cup diffusion method; assay type: functional, organism-based; outline: as §4
UACC-62 = experiment: Cytotoxicity against human UACC62 cells assessed as growth inhibition at 10 uM after 48 hrs by SRB assay; assay type: functional; conditions: UACC-62, 48 h, read-out: GI; outline: as §3
SF-268 = experiment: Cytotoxicity against human SF268 cells assessed as growth inhibition at 10 uM after 48 hrs by SRB assay; assay type: functional; conditions: SF-268, 48 h, read-out: GI; outline: as §3
[10] = Cytotoxicity against human Hs578T cells assessed as growth inhibition at 10 uM after 48 hrs by SRB assay; assay type: functional; conditions: Hs-578T, read-out: GI; outline: as §3
SR = experiment: Cytotoxicity against human SR cells assessed as growth inhibition at 10 uM after 48 hrs by SRB assay; assay type: functional; conditions: read-out: GI; outline: as §3
Bacillus spizizenii [11] = experiment: Antibacterial activity against Bacillus subtilis ATCC 6633 assessed as growth inhibition at 1 mg/mL after 24 hrs by agar-cup diffusion method; assay type: functional; conditions: ATCC 6633, 24 h, read-out: DIZ; outline: as §4
T47D = experiment: Cytotoxicity against human T47D cells assessed as growth inhibition at 10 uM after 48 hrs by SRB assay; assay type: functional; conditions: read-out: GI; outline: as §3
Pseudomonas aeruginosa [12] = experiment: Antibacterial activity against Pseudomonas aeruginosa ATCC 27853 assessed as growth inhibition at 1 mg/mL after 24 hrs by agar-cup diffusion method; assay type: functional; conditions: ATCC 27853, 24 h, read-out: DIZ; outline: as §4
RPMI-8226 = experiment: Cytotoxicity against human RPMI8226 cells assessed as growth inhibition at 10 uM after 48 hrs by SRB assay; assay type: functional; conditions: RPMI-8226, 48 h, read-out: GI; outline: as §3
U-251 = experiment: Cytotoxicity against human U251 cells assessed as growth inhibition at 10 uM after 48 hrs by SRB assay; assay type: functional; conditions: U-251, 48 h, read-out: GI; outline: as §3
Staphylococcus aureus [13] = experiment: Bactericidal activity against Staphylococcus aureus ATCC 6538 after 18 hrs; assay type: functional; conditions: ATCC 6538, 18 h; outline: as §2
MOLT-4 = experiment: Cytotoxicity against human MOLT4 cells assessed as growth inhibition at 10 uM after 48 hrs by SRB assay; assay type: functional; conditions: MOLT-4, 48 h, read-out: GI; outline: as §3
LOX IMVI = experiment: Cytotoxicity against human LOXIMVI cells assessed as growth inhibition at 10 uM after 48 hrs by SRB assay; assay type: functional; conditions: read-out: GI; outline: as §3

Compound	MIC (Escherichia coli [1]) [µg/mL]	inhibition of growth at 10 µM (NCI-H322M) [%]	inhibition of growth at 10 µM (CCRF-CEM) [%]	zone of inhibition at 1000 µg/mL (Candida albicans) [mm]	MBC (Escherichia coli [3]) [µg/mL]	MIC (Bacillus spizizenii [4]) [µg/mL]	inhibition of growth at 10 µM (HOP-92) [%]	inhibition of growth at 10 µM [5] [%]	inhibition of growth at 10 µM (PC-3) [%]	inhibition of growth at 10 µM (HCC 2998) [%]	inhibition of growth at 10 µM (HCT-15) [%]	MIC (Staphylococcus aureus [6]) [µg/mL]	inhibition of growth at 10 µM [7] [%]	inhibition of growth at 10 µM (K562) [%]	inhibition of growth at 10 µM (A498) [%]	inhibition of growth at 10 µM (IGROV-1) [%]	zone of inhibition at 1000 µg/mL (Staphylococcus aureus [9]) [mm]	inhibition of growth at 10 µM (MCF7) [%]	growth inhibition (GI) (Aspergillus niger)	inhibition of growth at 10 µM (UACC-62) [%]	other results
CCOC(=O)c1sc(NC(=O)Nc2ccccc2)nc1C	25 (≈ 81.9 µM)	< 10	22	> 13	25 (≈ 81.9 µM)	50 (≈ 164 µM)	64.2	13.9	4.18	27.4	< 10	25 (≈ 81.9 µM)	16.1	39	28.9	72.9	> 13	7.17	inactive	20	MBC (Pseudomonas aeruginosa [2]): 100 µg/mL (≈ 327 µM); MIC (Pseudomonas aeruginosa [8]): 50 µg/mL (≈ 164 µM); inhibition of growth at 10 µM (SF-268): 4.88%; inhibition of growth at 10 µM [10]: 6.4%; inhibition of growth at 10 µM (SR): 14.3%; zone of inhibition at 1000 µg/mL (Bacillus spizizenii [11]): > 13 mm; inhibition of growth at 10 µM (T47D): 12.6%; zone of inhibition at 1000 µg/mL (Pseudomonas aeruginosa [12]): > 13 mm; inhibition of growth at 10 µM (RPMI-8226): 22.8%; inhibition of growth at 10 µM (U-251): 9.58%; MBC (Staphylococcus aureus [13]): 25 µg/mL (≈ 81.9 µM); inhibition of growth at 10 µM (MOLT-4): 23.7%; inhibition of growth at 10 µM (LOX IMVI): 4.13%
Cc1nc(N)sc1C(=O)Nc1ccc(F)cc1	50 (≈ 199 µM)	2.56	< 10	> 13	100 (≈ 398 µM)	25 (≈ 99.5 µM)	< 10	2.36	< 10	11.8	< 10	12.5 (≈ 49.7 µM)	11.8	< 10	3.67	< 10	> 13	2.21	inactive	3.24	inhibition of growth at 10 µM (SF-268): < 10%; inhibition of growth at 10 µM [10]: 14.2%; inhibition of growth at 10 µM (SR): < 10%; zone of inhibition at 1000 µg/mL (Bacillus spizizenii [11]): > 13 mm; inhibition of growth at 10 µM (T47D): < 10%; zone of inhibition at 1000 µg/mL (Pseudomonas aeruginosa [12]): > 13 mm; inhibition of growth at 10 µM (RPMI-8226): < 10%; inhibition of growth at 10 µM (U-251): 5.77%; MBC (Staphylococcus aureus [13]): 25 µg/mL (≈ 99.5 µM); inhibition of growth at 10 µM (MOLT-4): < 10%; inhibition of growth at 10 µM (LOX IMVI): < 10%
CCOC(=O)c1sc(NS(=O)(=O)c2ccccc2)nc1C	50 (≈ 153 µM)	< 10	< 10	> 13	50 (≈ 153 µM)	100 (≈ 306 µM)	< 10	< 10	< 10	72.5	< 10	25 (≈ 76.6 µM)	13	< 10	11.6	93.1	> 13	< 10	inactive	< 10	MBC (Pseudomonas aeruginosa [2]): 200 µg/mL (≈ 613 µM); MIC (Pseudomonas aeruginosa [8]): 100 µg/mL (≈ 306 µM); inhibition of growth at 10 µM (SF-268): < 10%; inhibition of growth at 10 µM [10]: < 10%; inhibition of growth at 10 µM (SR): < 10%; zone of inhibition at 1000 µg/mL (Bacillus spizizenii [11]): > 13 mm; inhibition of growth at 10 µM (T47D): < 10%; zone of inhibition at 1000 µg/mL (Pseudomonas aeruginosa [12]): > 13 mm; inhibition of growth at 10 µM (RPMI-8226): < 10%; inhibition of growth at 10 µM (U-251): < 10%; MBC (Staphylococcus aureus [13]): 25 µg/mL (≈ 76.6 µM); inhibition of growth at 10 µM (MOLT-4): 24.4%; inhibition of growth at 10 µM (LOX IMVI): < 10%
CCOC(=O)c1sc(NC(=O)NC2CCCCC2)nc1C	50 (≈ 161 µM)	< 10	6.76	> 13	100 (≈ 321 µM)	100 (≈ 321 µM)	53.9	8.96	< 10	< 10	14.3	50 (≈ 161 µM)	10.6	9.69	15.3	43.7	> 13	12.7	inactive	26	inhibition of growth at 10 µM (SF-268): 12.6%; inhibition of growth at 10 µM [10]: 8.4%; inhibition of growth at 10 µM (SR): 35.3%; zone of inhibition at 1000 µg/mL (Bacillus spizizenii [11]): > 13 mm; inhibition of growth at 10 µM (T47D): 4.11%; zone of inhibition at 1000 µg/mL (Pseudomonas aeruginosa [12]): > 13 mm; inhibition of growth at 10 µM (RPMI-8226): 4.13%; inhibition of growth at 10 µM (U-251): < 10%; MBC (Staphylococcus aureus [13]): 50 µg/mL (≈ 161 µM); inhibition of growth at 10 µM (MOLT-4): 12.3%; inhibition of growth at 10 µM (LOX IMVI): 13%

Reference: ChEMBL document CHEMBL3124924, “Bifunctional ethyl 2-amino-4-methylthiazole-5-carboxylate derivatives: synthesis and in vitro biological evaluation as antimicrobial and anticancer agents” (2014)
